The results in this text go back to ChEMBL document CHEMBL1764997, “(Z)-3-butylidenephthalide from Ligusticum porteri , an α-glucosidase inhibitor” (J Nat Prod, 2011).

Usually IC50 stands for the concentration that inhibits the measured activity by half. As usually defined, the Ki is the equilibrium dissociation constant of an inhibitor or competing ligand from its target.

One experiment relates to L6. Nature of the experiment: Hypoglycemic activity in rat L6 myotubes assessed as increase in 2-deoxyglucose transport at 25 uM relative to control. It is filed as functional.
The subject of experiment [1] is Rattus norvegicus. Put plainly: Hypoglycemic activity in rat assessed as increase in insulin concentration at 5 mg/kg, iv. It is filed as functional, organism-based. The arrangement: dose 5 mg/kg.
For experiment [2], the system named is Mus musculus. Put plainly: Antihyperglycemic activity in po dosed diabetic KK-Ay mouse model. It is filed as functional, organism-based.
Experiment [3] relates to Rattus norvegicus. Put plainly: Hypoglycemic activity in rat assessed as decrease in plasma glucose at 5 mg/kg, iv. The arrangement: dose 5 mg/kg. It is filed as functional, organism-based.
The target of experiment [4] is Alpha-glucosidase MAL62 (Saccharomyces cerevisiae) (UniProt P07265). Put plainly: (§1) Inhibition of yeast alpha-glucosidase assessed as inhibition of p-nitrophenyl-alpha-D-glucopyranoside substrate hydrolysis after 35 mins by spectroscopy.
The test system of experiment [5] is Mus musculus. Nature of the experiment: Antihyperglycemic activity in ICR mouse assessed as change in blood glucose level at 10 mg/kg after 2 hrs by oral glucose tolerance test (RVb= -12 %). It is filed as functional.
Experiment [6] relates to Mus musculus. Nature of the experiment: Antihyperglycemic activity in ICR mouse assessed as change in blood glucose level at 10 mg/kg after 0.5 hr by oral glucose tolerance test (RVb= 59 %). It is filed as functional.
For experiment [7], the system named is Mus musculus. Put plainly: Antidiabetic activity in streptozotocin-induced diabetic ICR mouse assessed as change in blood glucose level at 10 mg/kg after 1.5 hrs by oral glucose tolerance test (RVb= 0.005 %). It is filed as functional.
Experiment [8] relates to Mus musculus. Nature of the experiment: Antidiabetic activity in streptozotocin-induced diabetic ICR mouse assessed as change in blood glucose level at 10 mg/kg after 2 hrs by oral glucose tolerance test (RVb= -12.9 %). It is filed as functional.
Experiment [9] deals with Mus musculus. Nature of the experiment: Antidiabetic activity in streptozotocin-induced diabetic ICR mouse assessed as change in blood glucose level at 10 mg/kg after 1 hr by oral glucose tolerance test (RVb= 10.3 %). It is filed as functional.
Experiment [10] concerns Mus musculus. Nature of the experiment: Antihyperglycemic activity in ICR mouse assessed as change in blood glucose level at 10 mg/kg after 1.5 hrs by oral glucose tolerance test (RVb= 2.5 %). It is filed as functional.
The subject of experiment [11] is Mus musculus. Nature of the experiment: Antidiabetic activity in streptozotocin-induced diabetic ICR mouse assessed as change in blood glucose level at 10 mg/kg after 0.5 hr by oral glucose tolerance test (RVb= 51.9 %). It is filed as functional.
In experiment [12] the test system is Mus musculus. Nature of the experiment: Antihyperglycemic activity in ICR mouse assessed as change in blood glucose level at 10 mg/kg after 1 hr by oral glucose tolerance test (RVb= 1.5 %). It is filed as functional.
For experiment [13], the system named is Mus musculus. Nature of the experiment: Antidiabetic activity in streptozotocin-induced diabetic ICR mouse assessed as change in blood glucose level at 31.2 mg/kg after 2 hrs by oral glucose tolerance test (RVb= -12.9 %). It is filed as functional.
In experiment [14] the test system is Mus musculus. Put plainly: Antidiabetic activity in streptozotocin-induced diabetic ICR mouse assessed as change in blood glucose level at 56.2 mg/kg after 2 hrs by oral glucose tolerance test (RVb= -12.9 %). It is filed as functional.
In experiment [15] the test system is Mus musculus. Put plainly: Antihyperglycemic activity in ICR mouse assessed as change in blood glucose level at 20 mg/kg after 1.5 hrs by oral glucose tolerance test (RVb= 2.5 %). It is filed as functional.
For experiment [16], the system named is Mus musculus. Put plainly: Antidiabetic activity in streptozotocin-induced diabetic ICR mouse assessed as change in blood glucose level at 56.2 mg/kg after 1 hr by oral sucrose tolerance test (RVb= 11.4 %). It is filed as functional. The method in brief: (§2)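 NAD (40 mg/kg ip) then STZ (100 mg/kg ip, 15 min later) diabetic male ICR mice, glucose >140 mg/dL after 7 days. Animals fasted 12 h, dosed orally in 0.05% Tween 80/saline, and given oral sucrose 2 g/kg 30 min later.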

Experiment [17] concerns Mus musculus. Put plainly: Antidiabetic activity in streptozotocin-induced diabetic ICR mouse assessed as change in blood glucose level at 56.2 mg/kg after 1 hr by oral glucose tolerance test (RVb= 10.3 %). It is filed as functional.
Experiment [18] concerns Mus musculus. Nature of the experiment: Antidiabetic activity in streptozotocin-induced diabetic ICR mouse assessed as change in blood glucose level at 56.2 mg/kg after 0.5 hr by oral sucrose tolerance test (RVb= 56 %). It is filed as functional. The method, boiled down: as §2
In experiment [19] the test system is Mus musculus. Put plainly: Antidiabetic activity in streptozotocin-induced diabetic ICR mouse assessed as change in blood glucose level at 56.2 mg/kg after 1.5 hrs by oral glucose tolerance test (RVb= 0.005 %). It is filed as functional.
For experiment [20], the system named is Mus musculus. Put plainly: Antidiabetic activity in streptozotocin-induced diabetic ICR mouse assessed as change in blood glucose level at 31.2 mg/kg after 0.5 hr by oral glucose tolerance test (RVb= 51.9 %). It is filed as functional.
For experiment [21], the system named is Mus musculus. Put plainly: Antidiabetic activity in streptozotocin-induced diabetic ICR mouse assessed as change in blood glucose level at 10 mg/kg after 1 hr by oral sucrose tolerance test (RVb= 11.4 %). It is filed as functional. The method, boiled down:
as §2

Experiment [22] concerns Mus musculus. Put plainly: Antihyperglycemic activity in ICR mouse assessed as change in blood glucose level at 20 mg/kg after 0.5 hr by oral glucose tolerance test (RVb= 59 %). It is filed as functional.
The test system of experiment [23] is Mus musculus. Put plainly: Antihyperglycemic activity in ICR mouse assessed as change in blood glucose level at 20 mg/kg after 2 hrs by oral glucose tolerance test (RVb= -12 %). It is filed as functional.
Experiment [24] concerns Mus musculus. Nature of the experiment: Antidiabetic activity in streptozotocin-induced diabetic ICR mouse assessed as change in blood glucose level at 31.2 mg/kg after 1 hr by oral glucose tolerance test (RVb= 10.3 %). It is filed as functional.
Experiment [25] has as its system Mus musculus. Nature of the experiment: Antihyperglycemic activity in ICR mouse assessed as change in blood glucose level at 20 mg/kg after 1 hr by oral glucose tolerance test (RVb= 1.5 %). It is filed as functional.
In experiment [26] the test system is Mus musculus. Put plainly: Antidiabetic activity in streptozotocin-induced diabetic ICR mouse assessed as change in blood glucose level at 56.2 mg/kg after 0.5 hr by oral glucose tolerance test (RVb= 51.9 %). It is filed as functional.
Another experiment concerns the target Alpha-glucosidase MAL62 (Saccharomyces cerevisiae, UniProt P07265). The experiment is described as §1.
Experiment [27] deals with Mus musculus. Nature of the experiment: Antidiabetic activity in streptozotocin-induced diabetic ICR mouse assessed as change in blood glucose level at 56.2 mg/kg after 1.5 hrs by oral sucrose tolerance test (RVb= 6.1 %). It is filed as functional. The method in brief: as §2
For experiment [28], the system named is Mus musculus. Put plainly: Antidiabetic activity in streptozotocin-induced diabetic ICR mouse assessed as change in blood glucose level at 10 mg/kg after 2 hrs by oral sucrose tolerance test (RVb= -4.3 %). It is filed as functional. The method, boiled down: as §2
The subject of experiment [29] is Mus musculus. Nature of the experiment: Antidiabetic activity in streptozotocin-induced diabetic ICR mouse assessed as change in blood glucose level at 10 mg/kg after 1.5 hrs by oral sucrose tolerance test (RVb= 6.1 %). It is filed as functional. The method in brief:
as §2

Experiment [30] concerns Mus musculus. Nature of the experiment: Antidiabetic activity in streptozotocin-induced diabetic ICR mouse assessed as change in blood glucose level at 56.2 mg/kg after 2 hrs by oral sucrose tolerance test (RVb= -4.3 %). It is filed as functional. The method, boiled down: as §2
Experiment [31] relates to Mus musculus. Nature of the experiment: Antidiabetic activity in streptozotocin-induced diabetic ICR mouse assessed as change in blood glucose level at 10 mg/kg after 0.5 hr by oral sucrose tolerance test (RVb= 56 %). It is filed as functional. The method in brief: as §2
The species entered for experiment [32] is Mus musculus. Put plainly: Inhibition of alpha-glucosidase in streptozotocin-induced diabetic ICR mouse intestine assessed as lowering of blood glucose levels. It is filed as functional, organism-based. The method in brief: as §2
Experiment [33] deals with Mus musculus. Put plainly: Antidiabetic activity in streptozotocin-induced diabetic ICR mouse assessed as change in blood glucose level at 31.2 mg/kg after 1.5 hrs by oral glucose tolerance test (RVb= 0.005 %). It is filed as functional.
Experiment [34] is filed under the species Mus musculus. Nature of the experiment: Antidiabetic activity in streptozotocin-induced diabetic ICR mouse assessed as decrease in blood glucose levels by oral glucose tolerance test.

The structures appear in SMILES notation. Activity calls are given as the source filed them. The calls are words filed in the database; no cut-off is given here.

Alpha-glucosidase MAL62 (Saccharomyces cerevisiae), sequence (P07265 whole entry): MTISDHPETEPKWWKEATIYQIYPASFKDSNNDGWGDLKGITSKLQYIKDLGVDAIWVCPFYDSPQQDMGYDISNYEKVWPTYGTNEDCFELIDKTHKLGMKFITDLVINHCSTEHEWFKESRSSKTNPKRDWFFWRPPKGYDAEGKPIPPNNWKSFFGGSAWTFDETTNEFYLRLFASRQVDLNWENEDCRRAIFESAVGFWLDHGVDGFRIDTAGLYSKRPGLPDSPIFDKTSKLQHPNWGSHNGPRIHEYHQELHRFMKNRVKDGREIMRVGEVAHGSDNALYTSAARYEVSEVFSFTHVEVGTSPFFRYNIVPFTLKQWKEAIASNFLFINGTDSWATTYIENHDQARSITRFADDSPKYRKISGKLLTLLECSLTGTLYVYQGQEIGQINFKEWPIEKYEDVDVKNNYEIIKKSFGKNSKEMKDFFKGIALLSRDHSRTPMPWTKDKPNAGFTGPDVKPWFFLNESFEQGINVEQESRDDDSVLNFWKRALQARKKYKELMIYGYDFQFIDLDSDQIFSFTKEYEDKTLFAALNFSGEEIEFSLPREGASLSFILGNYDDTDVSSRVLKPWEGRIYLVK
Alpha-glucosidase MAL62, sequence (P07265 whole entry): as above

With `COc1cc(/C=C/C(=O)O)ccc1O` [FERULATE], in the experiment on L6, the “fold change (FC)” value is on record as 2.98. Besides, the outcome in the experiment with Rattus norvegicus [1], with Mus musculus [2] and in the experiment with Rattus norvegicus [3] was Active. For the same molecule, the outcome in experiment [4] was inactive.

As to `COc1ccc(Cl)cc1C(=O)NCCc1ccc(S(=O)(=O)NC(=O)NC2CCCCC2)cc1` [GLYBURIDE], the Activity in the experiment on Mus musculus [5] is on record as -68%; in the experiment with Mus musculus [6], -42%; in the experiment with Mus musculus [7] it was -10%; in the experiment on Mus musculus [8] it was -21.5%; in the experiment on Mus musculus [9] it was 3.8%; in the experiment with Mus musculus [10], -69%. Besides, the values for the Activity in the experiment with Mus musculus [11] and with Mus musculus [12] were 42% and -65%, respectively.

For the molecule `CCCC=C1OC(=O)c2ccccc21` [(E)-BUTYLIDENEPHTHALIDE], the Activity with Mus musculus [13] is -9.1%; with Mus musculus [14], -21.7%; in the experiment with Mus musculus [5] it was -42%; in the experiment with Mus musculus [15], -18%; with Mus musculus [16], 7.6%; in the experiment on Mus musculus [6] it was -9%. Also, the Activity in the experiment on Mus musculus [17] was -5.2%; in the experiment with Mus musculus [7], 1.5%; in the experiment on Mus musculus [18], 23%; in the experiment with Mus musculus [19], -12%; with Mus musculus [20], 27%; in the experiment on Mus musculus [8], -7.4%. Moreover, the Activity with Mus musculus [21] was 19%; with Mus musculus [22], 20%; with Mus musculus [9], 3.5%; with Mus musculus [23], -23%; with Mus musculus [24], 3.3%; with Mus musculus [25] it was -6.9%. In addition, the Activity with Mus musculus [26] is 12%; in the experiment with Mus musculus [10] it was -41%; in experiment [4], “Dose-dependent effect”; with Mus musculus [27], 2.5%; in the experiment with Mus musculus [28] it was 6.7%; with Mus musculus [29], 16%. Besides, the Activity in the experiment on Mus musculus [30] is 6.4%; with Mus musculus [31], 41%; in the experiment with Mus musculus [11], 35%; in the experiment on Mus musculus [33], -0.3%; in the experiment on Mus musculus [12], -24%. Moreover, the concentration for half-maximal inhibition (IC50) at Alpha-glucosidase MAL62 came out at 2.35 mM. Besides, at Alpha-glucosidase MAL62, the inhibition constant Ki amounted to 4.86 mM. Further, in the experiment listed under Mus musculus [32], the inhibition result was “Active”.

In the case of `CCC/C=C1\OC(=O)C2=C1CCC=C2` [LIGUSTILIDE], the Activity is -10% in the experiment with Mus musculus [13]; 6.5% with Mus musculus [14]; -8% in the experiment with Mus musculus [5]; -3.5% in the experiment with Mus musculus [15]; 42% in the experiment with Mus musculus [6]; 17.1% in the experiment with Mus musculus [17]. In addition, the Activity was -19% in the experiment with Mus musculus [7]; 2.1% in the experiment on Mus musculus [19]; 17% with Mus musculus [20]; -15.6% in the experiment with Mus musculus [8]; “Dose-dependent effect” in the experiment filed under Mus musculus [34]; 40% with Mus musculus [22]. Also, the Activity in the experiment with Mus musculus [9] is reported as -14%; in the experiment with Mus musculus [23] it was -16%; in the experiment with Mus musculus [24], -6.3%; in the experiment with Mus musculus [25], 14%; with Mus musculus [26], 25%; in the experiment with Mus musculus [10] it was 7%. In addition, the Activity with Mus musculus [11] is reported as 13%; in the experiment with Mus musculus [33], -12%; with Mus musculus [12] it was 25%. Moreover, the result in [4] was inactive.
